Assay results published in ChEMBL document CHEMBL1687881, “Synthesis and evaluation of aroylthiourea derivatives of 4-β-amino-4'-O-demethyl-4-desoxypodophyllotoxin as novel topoisomerase II inhibitors” (Eur J Med Chem, 2011).
pIC50: −log10 of the molar value. Activity calls are given as the source filed them. The rule behind the calls is not given here.

How the values were obtained:
A549 = experiment: Cytotoxicity against human A549 cells assessed as cell growth inhibition after 3 days by MTT assay; format: functional, cell-based; settings: A549, 72 h
Method in brief: (§1)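 Cells grown in RPMI-1640 with 10% FBS, penicillin 100 U/mL and streptomycin, 37 °C, 5% CO2. Exponential-phase cells seeded at 5 × 10⁴–1 × 10⁵ cells/mL, grown overnight, then treated with DMSO-predissolved compounds for 3 days. Medium replaced by MTT for 4 h at 37 °C; formazan dissolved in SDS/DMF/water/acetic acid buffer (pH 4.7); absorbance read at 570 nm. At least three independent experiments.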

HCT-116 [1] = experiment: Cytotoxicity against human HCT116 cells assessed as cell growth inhibition after 3 days by MTT assay; format: functional, cell-based; settings: HCT-116, 72 h; method in brief: as §1
HepG2 = experiment: Cytotoxicity against human HepG2 cells assessed as cell growth inhibition after 3 days by MTT assay; format: functional, cell-based; settings: HepG2, 72 h; method in brief: as §1
[2] = biological target: DNA topoisomerase 2-alpha (Homo sapiens) (UniProt P11388); experiment: Inhibition human topoisomerase 2 kDNA decatenation activity at 200 uM
HCT-116 [3] = experiment: Cell cycle arrest in human HCT116 cells assessed as accumulation at G2/M phase at 5 uM after 24 hrs using propidium iodide by fluorescence flow cytometry; format: functional
Method in brief: (§2)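 HCT-116 cells incubated 24 h with test agent at […], stained with propidium iodide; DNA content analysed by fluorescence flow cytometry to give percentage of cells per cell-cycle phase. Values are means of at least three independent experiments.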

HCT-116 [4] = experiment: Cell cycle arrest in human HCT116 cells assessed as accumulation at sub G1 phase at 10 uM after 24 hrs using propidium iodide by fluorescence flow cytometry; format: functional; method in brief: as §2
HCT-116 [5] = experiment: Cell cycle arrest in human HCT116 cells assessed as accumulation at S phase at 1.25 uM after 24 hrs using propidium iodide by fluorescence flow cytometry; format: functional; method in brief: as §2
HCT-116 [6] = experiment: Cell cycle arrest in human HCT116 cells assessed as accumulation at sub G1 phase at 5 uM after 24 hrs using propidium iodide by fluorescence flow cytometry; format: functional; method in brief: as §2
HCT-116 [7] = experiment: Cell cycle arrest in human HCT116 cells assessed as accumulation at S phase at 5 uM after 24 hrs using propidium iodide by fluorescence flow cytometry; format: functional; method in brief: as §2
HCT-116 [8] = experiment: Cell cycle arrest in human HCT116 cells assessed as accumulation at S phase at 2.5 uM after 24 hrs using propidium iodide by fluorescence flow cytometry; format: functional; method in brief: as §2
HCT-116 [9] = experiment: Cell cycle arrest in human HCT116 cells assessed as accumulation at S phase at 10 uM after 24 hrs using propidium iodide by fluorescence flow cytometry; format: functional; method in brief: as §2
HCT-116 [10] = experiment: Cell cycle arrest in human HCT116 cells assessed as accumulation at G2/M phase at 1.25 uM after 24 hrs using propidium iodide by fluorescence flow cytometry; format: functional; method in brief: as §2
HCT-116 [11] = experiment: Cell cycle arrest in human HCT116 cells assessed as accumulation at G1 phase at 5 uM after 24 hrs using propidium iodide by fluorescence flow cytometry; format: functional; method in brief: as §2
HCT-116 [12] = experiment: Cell cycle arrest in human HCT116 cells assessed as accumulation at G1 phase at 10 uM after 24 hrs using propidium iodide by fluorescence flow cytometry; format: functional; method in brief: as §2
HCT-116 [13] = experiment: Cell cycle arrest in human HCT116 cells assessed as accumulation at G2/M phase at 2.5 uM after 24 hrs using propidium iodide by fluorescence flow cytometry; format: functional; method in brief: as §2
HCT-116 [14] = experiment: Cell cycle arrest in human HCT116 cells assessed as accumulation at sub G1 phase at 1.25 uM after 24 hrs using propidium iodide by fluorescence flow cytometry; format: functional; method in brief: as §2
HCT-116 [15] = experiment: Cell cycle arrest in human HCT116 cells assessed as accumulation at G1 phase at 1.25 uM after 24 hrs using propidium iodide by fluorescence flow cytometry; format: functional; method in brief: as §2
HCT-116 [16] = experiment: Cell cycle arrest in human HCT116 cells assessed as accumulation at sub G1 phase at 2.5 uM after 24 hrs using propidium iodide by fluorescence flow cytometry; format: functional; method in brief: as §2
HCT-116 [17] = experiment: Cell cycle arrest in human HCT116 cells assessed as accumulation at G1 phase at 2.5 uM after 24 hrs using propidium iodide by fluorescence flow cytometry; format: functional; method in brief: as §2
HCT-116 [18] = experiment: Cell cycle arrest in human HCT116 cells assessed as accumulation at G2/M phase at 10 uM after 24 hrs using propidium iodide by fluorescence flow cytometry; format: functional; method in brief: as §2

Sequence of DNA topoisomerase 2-alpha (Homo sapiens) (P11388 whole entry): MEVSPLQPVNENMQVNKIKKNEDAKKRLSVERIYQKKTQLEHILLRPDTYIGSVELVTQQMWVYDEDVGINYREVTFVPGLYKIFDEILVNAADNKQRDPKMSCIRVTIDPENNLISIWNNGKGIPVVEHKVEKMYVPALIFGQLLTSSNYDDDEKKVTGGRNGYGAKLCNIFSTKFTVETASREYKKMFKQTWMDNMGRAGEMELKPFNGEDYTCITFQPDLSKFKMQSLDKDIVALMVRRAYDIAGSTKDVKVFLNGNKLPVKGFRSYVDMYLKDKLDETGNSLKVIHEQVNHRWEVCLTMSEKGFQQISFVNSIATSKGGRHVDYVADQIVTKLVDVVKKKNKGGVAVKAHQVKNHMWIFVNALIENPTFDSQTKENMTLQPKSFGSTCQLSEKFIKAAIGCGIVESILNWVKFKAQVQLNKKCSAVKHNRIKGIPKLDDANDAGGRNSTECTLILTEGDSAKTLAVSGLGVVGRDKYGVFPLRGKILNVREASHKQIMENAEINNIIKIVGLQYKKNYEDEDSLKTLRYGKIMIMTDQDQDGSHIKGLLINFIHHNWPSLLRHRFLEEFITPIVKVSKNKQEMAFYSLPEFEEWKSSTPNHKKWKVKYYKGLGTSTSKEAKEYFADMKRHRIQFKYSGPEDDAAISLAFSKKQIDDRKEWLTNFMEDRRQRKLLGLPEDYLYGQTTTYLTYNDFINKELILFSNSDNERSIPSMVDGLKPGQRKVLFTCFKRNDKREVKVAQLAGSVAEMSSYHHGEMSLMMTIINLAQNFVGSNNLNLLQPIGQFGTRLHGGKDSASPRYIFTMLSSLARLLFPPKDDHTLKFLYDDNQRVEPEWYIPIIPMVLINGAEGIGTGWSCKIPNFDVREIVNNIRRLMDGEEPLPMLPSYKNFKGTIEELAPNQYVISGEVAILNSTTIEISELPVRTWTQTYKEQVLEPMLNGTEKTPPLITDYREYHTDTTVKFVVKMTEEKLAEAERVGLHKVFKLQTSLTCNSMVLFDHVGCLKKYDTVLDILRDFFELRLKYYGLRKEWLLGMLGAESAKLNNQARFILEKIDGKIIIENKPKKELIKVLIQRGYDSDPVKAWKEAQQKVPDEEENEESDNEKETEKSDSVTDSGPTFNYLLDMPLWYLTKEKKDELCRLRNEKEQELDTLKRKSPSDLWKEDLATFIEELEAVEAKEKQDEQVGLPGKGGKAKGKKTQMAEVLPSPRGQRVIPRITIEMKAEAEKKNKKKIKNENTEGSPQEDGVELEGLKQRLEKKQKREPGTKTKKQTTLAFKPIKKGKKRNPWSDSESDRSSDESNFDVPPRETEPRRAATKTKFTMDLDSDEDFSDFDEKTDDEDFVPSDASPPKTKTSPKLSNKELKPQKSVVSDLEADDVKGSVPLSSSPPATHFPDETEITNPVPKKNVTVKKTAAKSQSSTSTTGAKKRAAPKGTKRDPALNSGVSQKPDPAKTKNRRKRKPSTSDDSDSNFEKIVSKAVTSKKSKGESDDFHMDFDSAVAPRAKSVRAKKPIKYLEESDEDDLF

COc1cc([C@@H]2c3cc4c(cc3[C@@H](NC(=S)NC(=O)c3ccc(F)cc3)[C@H]3COC(=O)[C@H]23)OCO4)cc(OC)c1O was tested, and the pIC50 (A549) was 4.97, the pIC50 (HCT-116 [1]) was 5.17 and the pIC50 (HepG2) was 5.08.

Work on COc1cc([C@@H]2c3cc4c(cc3[C@@H](O[C@@H]3O[C@@H]5CO[C@@H](C)O[C@H]5[C@H](O)[C@H]3O)[C@H]3COC(=O)[C@H]23)OCO4)cc(OC)c1O [ETOPOSIDE] yielded a pIC50 (A549) of 4.67, a pIC50 (HCT-116 [1]) of 4.87 and a pIC50 (HepG2) of 5.31.

COc1cc([C@@H]2c3cc4c(cc3[C@@H](NC(=S)NC(=O)c3ccccc3C)[C@H]3COC(=O)[C@H]23)OCO4)cc(OC)c1O gave a pIC50 (A549) of 4.91, a pIC50 (HCT-116 [1]) of 5.33 and a pIC50 (HepG2) of 5.28.

With COc1cc([C@@H]2c3cc4c(cc3[C@@H](NC(=S)NC(=O)c3ccccc3)[C@H]3COC(=O)[C@H]23)OCO4)cc(OC)c1O the inhibition [2] was “Active”, the Activity (HCT-116 [3]) was 95.77% and the Activity (HCT-116 [4]) was 0%. The Activity (HCT-116 [5]) was 8.74%, the Activity (HCT-116 [6]) was 0% and the pIC50 (A549) was 5.01. For the same molecule, the Activity (HCT-116 [7]) was 0%, the Activity (HCT-116 [8]) was 5.09% and the pIC50 (HCT-116 [1]) was 5.20. The Activity (HCT-116 [9]) was 0%, the Activity (HCT-116 [10]) was 42.66% and the pIC50 (HepG2) was 5.21. For the same molecule, the Activity (HCT-116 [11]) was 4.23%, the Activity (HCT-116 [12]) was 3.55% and the Activity (HCT-116 [13]) was 93.11%. It also gave an Activity (HCT-116 [14]) of 0%, an Activity (HCT-116 [15]) of 48.6% and an Activity (HCT-116 [16]) of 0%. It also gave an Activity (HCT-116 [17]) of 1.8% and an Activity (HCT-116 [18]) of 96.45%.

COc1cc([C@@H]2c3cc4c(cc3[C@@H](NC(=S)NC(=O)c3cccc5ccccc35)[C@H]3COC(=O)[C@H]23)OCO4)cc(OC)c1O was tested, and the inhibition [2] was “Active”, the pIC50 (A549) was 5.22 and the pIC50 (HCT-116 [1]) was 5.66. For the same molecule, the pIC50 (HepG2) was 4.73.

With COc1cc([C@@H]2c3cc4c(cc3[C@@H](NC(=S)NC(=O)c3ccccc3I)[C@H]3COC(=O)[C@H]23)OCO4)cc(OC)c1O the inhibition [2] was “Active”, the pIC50 (A549) was 4.82 and the pIC50 (HCT-116 [1]) was 5.17. For the same molecule, the pIC50 (HepG2) was 5.17.

Molecule COc1cc([C@@H]2c3cc4c(cc3[C@@H](NC(=S)NC(=O)c3ccccc3Br)[C@H]3COC(=O)[C@H]23)OCO4)cc(OC)c1O has a pIC50 (A549) of 4.94, a pIC50 (HCT-116 [1]) of 5.21 and a pIC50 (HepG2) of 5.29.

Work on COc1cc([C@@H]2c3cc4c(cc3[C@@H](N)[C@H]3COC(=O)[C@H]23)OCO4)cc(OC)c1O yielded a pIC50 (A549) of 5.28, a pIC50 (HCT-116 [1]) of 5.68 and a pIC50 (HepG2) of 5.82.

COc1cc([C@@H]2c3cc4c(cc3[C@@H](NC(=S)NC(=O)c3cccc(C)c3)[C@H]3COC(=O)[C@H]23)OCO4)cc(OC)c1O gave a pIC50 (A549) of 4.88, a pIC50 (HCT-116 [1]) of 5.26 and a pIC50 (HepG2) of 5.34.

In the case of COc1cc([C@@H]2c3cc4c(cc3[C@@H](NC(=S)NC(=O)c3ccc(Cl)cc3)[C@H]3COC(=O)[C@H]23)OCO4)cc(OC)c1O, the pIC50 (A549) was 4.94, the pIC50 (HCT-116 [1]) was 5.14 and the pIC50 (HepG2) was 5.12.

For COc1cc([C@@H]2c3cc4c(cc3[C@@H](NC(=S)NC(=O)c3ccccc3Cl)[C@H]3COC(=O)[C@H]23)OCO4)cc(OC)c1O, the pIC50 (A549) was 4.99, the pIC50 (HCT-116 [1]) was 5.11 and the pIC50 (HepG2) was 5.11.

With COc1cc([C@@H]2c3cc4c(cc3[C@@H](NC(=S)NC(=O)c3ccc(C)cc3)[C@H]3COC(=O)[C@H]23)OCO4)cc(OC)c1O the pIC50 (A549) was 4.95, the pIC50 (HCT-116 [1]) was 5.17 and the pIC50 (HepG2) was 5.52.

COc1cc([C@@H]2c3cc4c(cc3[C@@H](NC(=S)NC(=O)c3cccc(Cl)c3)[C@H]3COC(=O)[C@H]23)OCO4)cc(OC)c1O was tested, and the pIC50 (A549) was 4.75, the pIC50 (HCT-116 [1]) was 5.17 and the pIC50 (HepG2) was 5.12.
